Assay results of several laboratories.
pIC50: −log10 of the molar value. Converted amounts (≈) assume the structure as drawn.

Structure (SMILES) | organism | test | system | setting | quantity | value
COC1=CC(=O)c2ccccc2C1=O | Trichophyton mentagrophytes | microbial growth, broth dilution | ATCC9533 | 96 h | MIC | 6.25 µg/mL (≈ 33.2 µM)
N#Cc1c(-c2ccc(OCc3ccccc3)cc2)c(C(N)=S)c(N)n(N)c1=O | Enterobacter cloacae | microbial growth, well diffusion | ATCC23355 | 500 µg/mL | inhibition zone | 15 mm
Cn1cc2c3c1C(=O)C(NCCc1ccc(O)cc1)=CC3=[N+](C)CC2 | Babesia divergens | parasite growth, SYBR Green |  | 60 h, blood stage | pIC50 | 7.91
Cc1c(C(N)=O)c(N)n(N)c(=O)c1C#N | Enterobacter cloacae | microbial growth, well diffusion | ATCC23355 | 500 µg/mL | inhibition zone | 21 mm
Cn1cc2c3c1C(=O)C(NCCc1ccc(O)cc1)=CC3=NCC2 | Babesia divergens | parasite growth, SYBR Green |  | 60 h, blood stage | pIC50 | 6.00
CN(Cc1ccc(C2(C(F)(F)F)CC2)cc1)Cc1cccc2ccccc12 | Trichophyton mentagrophytes | microbial growth, disc diffusion | ATCC18748 | 0.256 µg/mL, 72 h | inhibition zone | ≥ 55 mm
CN(C)c1ccc(-c2c(C(N)=O)c(N)n(N)c(=O)c2C#N)cc1 | Enterobacter cloacae | microbial growth, well diffusion | ATCC23355 | 500 µg/mL | inhibition zone | 17 mm
CN(Cc1ccc(C(C)(C)C)cc1)Cc1cccc2ccccc12 | Trichophyton mentagrophytes | microbial growth, disc diffusion | ATCC18748 | 0.002 µg/mL, 72 h | inhibition zone | 27.8 mm
COC1=CC2=[N+](C)CCc3c[nH]c(c32)C1=O | Babesia divergens | parasite growth, SYBR Green |  | 60 h, blood stage | pIC50 | 6.00
CC(=O)Oc1ccc(-c2c(C(N)=O)c(N)n(N)c(=O)c2C#N)cc1 | Enterobacter cloacae | microbial growth, well diffusion | ATCC23355 | 500 µg/mL | inhibition zone | 12 mm
O=C1C(Br)=C(Br)C(=O)c2ccccc21 | Trichophyton mentagrophytes | microbial growth, broth dilution | ATCC9533 | 96 h | MIC | < 1.56 µg/mL
O=C1c2[nH]cc3c2C(=NCC3)c2c(-c3ccc(O)cc3)c[nH]c21 | Babesia divergens | parasite growth, SYBR Green |  | 60 h, blood stage | pIC50 | 6.21
